# Source: ChEMBL document CHEMBL3244322, “5-O-Alkylated derivatives of 5-hydroxy-2'-deoxyuridine as potential antiviral agents. Anti-herpes activity of 5-propynyloxy-2'-deoxyuridine” (J Med Chem, 1978)
# Activity calls are given as the source filed them. The calls are words filed in the database; no cut-off is given here.
# Legend:
# Human alphaherpesvirus 1 [1] = assay: Antiviral activity against Herpes simplex virus 1 KOS infected in primary rabbit kidney cells assessed as inhibition of virus-induced cytopathogenicity; format: functional; settings: Human alphaherpesvirus 1, KOS
# Human alphaherpesvirus 1 [2] = assay: Antiviral activity against Herpes simplex virus 1 KOS infected in human skin fibroblasts primed with interferon and superinduced with cyclohexamide and actinomycin D assessed as inhibition of virus-induced cytopathogenicity; format: functional; settings: Human alphaherpesvirus 1, KOS
# [3] = system: Vesicular stomatitis virus; assay: Antiviral activity against Vesicular stomatitis virus infected in primary rabbit kidney cells assessed as inhibition of virus-induced cytopathogenicity; format: functional, organism-based
# [4] = system: Vesicular stomatitis virus; assay: Antiviral activity against Vesicular stomatitis virus infected in human skin fibroblasts primed with interferon and superinduced with cyclohexamide and actinomycin D assessed as inhibition of virus-induced cytopathogenicity; format: functional, organism-based
# [5] = Cytotoxicity against mouse L cells assessed as suppression of replication; format: cell-based; settings: l929
# [6] = Cytotoxicity against mouse L cells assessed as suppression of replication at 10^-3 M; format: cell-based; settings: l929, 1000 µM
# [7] = Ratio of I50 for DNA synthesis in primary rabbit kidney cells by [3H]-dT incorporation assay to MIC50 for Herpes simplex virus 1 KOS
# Outline: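 DNA synthesis in uninfected PRK cells measured by [3H]-dT incorporation. The concentration giving 50% reduction is set against the concentration giving 50% reduction in herpes virus cytopathogenicity.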
Compound,MIC (Human alphaherpesvirus 1 [1]),MIC (Human alphaherpesvirus 1 [2]),inhibition [3],inhibition [4],Activity [5],Activity [6],Ratio [7]
NC(=O)COc1cn([C@H]2C[C@H](O)[C@@H](CO)O2)c(=O)[nH]c1=O,140 µM,260 µM,inactive,inactive,–,–,–
O=c1[nH]c(=O)n([C@H]2C[C@H](O)[C@@H](CO)O2)cc1OCc1ccccc1,> 120 µM,> 450 µM,inactive,inactive,–,–,–
C=CCOc1cn([C@@H]2O[C@H](CO)[C@@H](O)[C@H]2O)c(=O)[nH]c1=O,> 600 µM,> 600 µM,inactive,inactive,–,–,–
Nc1ncnc2c1ncn2[C@@H]1O[C@H](CO)[C@@H](O)[C@@H]1O [VIDARABINE],14 µM,3.5 µM,–,–,–,–,–
O=C(O)COc1cn([C@H]2C[C@H](O)[C@@H](CO)O2)c(=O)[nH]c1=O,> 600 µM,–,inactive,inactive,–,–,–
C=CCOc1cn([C@H]2C[C@H](O)[C@@H](CO)O2)c(=O)[nH]c1=O,14 µM,140 µM,inactive,inactive,–,–,–
O=c1[nH]c(=O)n([C@H]2C[C@H](O)[C@@H](CO)O2)cc1OCc1ccc([N+](=O)[O-])cc1,> 260 µM,> 520 µM,inactive,inactive,–,–,–
O=c1[nH]c(=O)n([C@H]2C[C@H](O)[C@@H](CO)O2)cc1O,16 µM,3.5 µM,–,–,–,–,–
O=c1[nH]c(=O)n([C@@H]2O[C@H](CO)[C@@H](O)[C@H]2O)cc1OCc1ccc([N+](=O)[O-])cc1,> 600 µM,> 600 µM,inactive,inactive,–,–,–
O=c1[nH]c(=O)n([C@H]2C[C@H](O)[C@@H](CO)O2)cc1I [IDOXURIDINE],1.4 µM,0.35 µM,–,–,Toxic,–,–
Cc1ccc(COc2cn([C@@H]3O[C@H](CO)[C@@H](O)[C@H]3O)c(=O)[nH]c2=O)cc1,> 600 µM,> 600 µM,inactive,inactive,–,–,–
C#CCOc1cn([C@H]2C[C@H](O)[C@@H](CO)O2)c(=O)[nH]c1=O,2.6 µM,3.5 µM,inactive,inactive,–,Non-toxic,150
O=c1[nH]c(=O)n([C@@H]2O[C@H](CO)[C@@H](O)[C@H]2O)cc1OCc1ccccc1,> 600 µM,> 600 µM,inactive,inactive,–,–,–
NC(=O)COc1cn([C@@H]2O[C@H](CO)[C@@H](O)[C@H]2O)c(=O)[nH]c1=O,> 600 µM,> 600 µM,inactive,inactive,–,–,–
